Among the data in ChEMBL document CHEMBL3352268, “Structures and bioactivities of dihydrochalcones from Metrodorea stipularis” (J Nat Prod, 2014) are EC50 and IC50 values, retold here.

Broadly, the EC50 is the concentration giving half of the maximal effect. High values mean weaker potency, low ones greater potency. What is called IC50 is the concentration that inhibits the measured activity by half. A higher IC50 goes with weaker potency in that assay.

SMILES strings stand for the structures.

In experiment [1] the test system is Plasmodium falciparum. The experiment can be described thus: Antimalarial activity against Plasmodium falciparum Dd2 after 72 hrs by SYBR Green-based parasite proliferation assay. Format: functional. To be noted: Dd2, 72 h. The essentials: (§1)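 Parasites grown in human O+ erythrocytes in RPMI 1640 with hypoxanthine, HEPES, Albumax and 5% human serum, under 3% CO2/1% O2/96% N2 at 37 °C. Cultures were exposed to serial dilutions of compound for 72 h. Parasite DNA growth was read by SYBR Green fluorescence. EC50 was derived from quadruplicate runs, with bromophycolide A as positive control.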

The next experiment concerns the target Cruzipain (Trypanosoma cruzi, UniProt P25779). The experiment can be described thus: Inhibition of Trypanosoma cruzi cruzain using Z-Phe-Arg-AMC as substrate by spectrofluorimetry. The essentials:
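Substrate Z-Phe-Arg-AMC; activity tracked 5 min with stirring in phosphate buffer pH 6.3 with DTT at 37 °C, in cuvettes (ex 380/em 460 nm). Controls: no inhibitor, and E-64. Run in triplicate. IC50 from rates at five inhibitor concentrations by nonlinear regression.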

Experiment [2] concerns Plasmodium falciparum. Briefly: Antimalarial activity against Plasmodium falciparum 3D7 after 72 hrs by SYBR Green-based parasite proliferation assay. Type of experiment: functional, organism-based. The settings on record: 3D7, 72 h. In short, it runs like this: as §1
The target in another experiment is Procathepsin L (Homo sapiens, UniProt P07711). Briefly: Inhibition of cathepsin L (unknown origin) using fluorometric Z-Phe-Arg-AMC as substrate by spectrofluorimetry. The essentials: (§2)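 Enzyme activated 5 min with DTT in acetate buffer pH 5.5 at 37 °C, then incubated 5 min with sample. Z-Phe-Arg-AMC at 185 μM (catB) or 10 μM (catL), with stirring; fluorescence ex 355/em 460 nm. Controls: no inhibitor, and E-64. Run in triplicate. IC50 from rates at ≥7 inhibitor concentrations by nonlinear regression.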

Experiment [3] relates to Plasmodium falciparum. Briefly: Antimalarial activity against Plasmodium falciparum W2 after 72 hrs by SYBR Green-based parasite proliferation assay. Type of experiment: functional, organism-based. To be noted: W2, 72 h. In short, it runs like this: as §1
The target in a further experiment is Cathepsin B (Homo sapiens, UniProt P07858). Briefly: Inhibition of cathepsin B (unknown origin) using fluorometric Z-Phe-Arg-AMC as substrate by spectrofluorimetry. The essentials: as §2

Sequence of Procathepsin L (P07711 whole entry): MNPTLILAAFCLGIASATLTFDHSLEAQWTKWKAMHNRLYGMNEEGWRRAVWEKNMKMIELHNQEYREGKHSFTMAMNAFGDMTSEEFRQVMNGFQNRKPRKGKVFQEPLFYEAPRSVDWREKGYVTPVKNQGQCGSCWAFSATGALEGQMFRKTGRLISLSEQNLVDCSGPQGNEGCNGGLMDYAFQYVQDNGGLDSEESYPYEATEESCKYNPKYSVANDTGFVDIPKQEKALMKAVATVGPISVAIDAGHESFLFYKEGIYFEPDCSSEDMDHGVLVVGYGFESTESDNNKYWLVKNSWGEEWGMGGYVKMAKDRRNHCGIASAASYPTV
Sequence of Cruzipain (P25779 whole entry): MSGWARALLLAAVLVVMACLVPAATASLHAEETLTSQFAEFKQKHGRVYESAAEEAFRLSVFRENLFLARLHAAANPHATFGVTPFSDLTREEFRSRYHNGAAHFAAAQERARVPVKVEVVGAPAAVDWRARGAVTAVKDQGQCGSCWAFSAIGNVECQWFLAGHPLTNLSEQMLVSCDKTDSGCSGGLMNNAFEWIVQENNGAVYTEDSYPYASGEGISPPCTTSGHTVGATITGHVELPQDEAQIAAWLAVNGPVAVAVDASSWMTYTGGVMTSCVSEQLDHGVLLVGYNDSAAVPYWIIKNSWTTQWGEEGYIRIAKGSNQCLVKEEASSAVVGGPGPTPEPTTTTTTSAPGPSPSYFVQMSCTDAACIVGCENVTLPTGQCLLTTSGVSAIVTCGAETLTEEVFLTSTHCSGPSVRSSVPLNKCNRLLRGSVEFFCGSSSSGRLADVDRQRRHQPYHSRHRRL

Turning to `CC1(C)CCc2cc(CCC(=O)c3c(O)cc4c(c3O)CCC(C)(C)O4)ccc2O1`, the EC50 in the experiment with Plasmodium falciparum [1] was 11.7 µM; in the experiment on Plasmodium falciparum [2], 14.4 µM; with Plasmodium falciparum [3], 6.7 µM. Moreover, the IC50 against Cruzipain was 21.6 µM; against Procathepsin L it was over 100 µM.

Take `CC(C)=CCc1cc(CCC(=O)c2c(O)cc3c(c2O)CCC(C)(C)O3)ccc1O`: the values for the IC50 against Cruzipain, against Procathepsin L and against Cathepsin B were 12 µM, 3.3 µM and over 100 µM, respectively.

For `CC1(C)CCc2c(cc(O)c(C(=O)CCc3ccc4c(c3)CC3C(C)(C)CCCC3(C)O4)c2O)O1` (centres undefined), the half-maximal effective concentration (EC50) was 12.4 µM in the experiment with Plasmodium falciparum [1], 17.7 µM with Plasmodium falciparum [2] and 8.5 µM with Plasmodium falciparum [3]. In addition, the IC50 against Cruzipain was 8.7 µM; against Procathepsin L, over 100 µM; against Cathepsin B, 8.5 µM.

`CC(C)=CCC/C(C)=C\Cc1c(O)cc(O)c(C(=O)CCc2ccc(O)cc2)c1O`: the IC50 at Cruzipain was 7.1 µM; at Procathepsin L, 1 µM; against Cathepsin B, over 100 µM.

Consider `CC(C)C[C@H](NC(=O)[C@H]1O[C@@H]1C(=O)O)C(=O)NCCCCN=C(N)N` [E-64], for which the IC50 is 0.03 µM against Procathepsin L and 0.04 µM at Cathepsin B.
